For orientation: IC50 means the concentration needed to halve the response being measured. One may read the inhibition as the change of the read-out against control, counted positive when it falls.

From ChEMBL document CHEMBL5214971, “Multiple approaches to repurposing drugs for neuroblastoma” (Bioorg Med Chem, 2022) come the findings set out here.

A value given as a limit tells only on which side of the number the result lay.

The test system of one data set is SH-SY5Y. Put plainly: Anticancer activity against human SH-SY5Y cells assessed as reduction in cell viability incubated for 48 hrs by resazurin dye based fluorescence assay. It counts as functional. Put shortly: (§1)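 Cells seeded at 1×10^4 cells/well in DMEM/Ham's F12 (1:1, L-glutamine, 15 mM HEPES) with 10% FBS, 37°C, 5% CO2. Compounds in DMSO, 50 μM then two-fold over 8 further dilutions to 0.195 μM; 0.5% DMSO final. 48 h exposure. Resazurin 0.0125 mg/ml final, read 3 h (HT1080) or 8 h (SH-SY5Y, SK-N-AS) at Ex 544/Em 590 nm. Inhibition relative to DMSO control; triplicates, ≥2 experiments.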
For orientation: Resazurin is reduced to fluorescent resorufin, in cell work by metabolically active cells.

In a further data set the test system is SK-N-AS. Briefly: Anticancer activity against human SK-N-AS cells assessed as reduction in cell viability incubated for 48 hrs by resazurin dye based fluorescence assay. It counts as functional. Put shortly:
as §1

In a further data set the test system is HT-1080. Put plainly: Anticancer activity against human HT-1080 cells assessed as reduction in cell viability incubated for 48 hrs by resazurin dye based fluorescence assay. Format: functional. Conditions: HT-1080, 48 h. Put shortly: as §1
In data set [1] the target is Cathepsin D (Homo sapiens) (UniProt P07339). Briefly: Inhibition of cathepsin D (unknown origin) using MCA labelled GKPILFFRLK(Dnp)-D-R-NH as substrate at 200 uM preincubated for 15 mins followed by substrate addition and measured after 2 hrs by fluorometer analysis. Conditions: time 135.0 min.
Data set [2] can be described thus: Cytotoxicity against African green monkey Vero 76 cells assessed as reduction in cell viability. It counts as toxicity, cell-based. To be noted: African green monkey (Chlorocebus sabaeus).
Data set [3] in a line: Cytotoxicity against human HeLa cells assessed as reduction in cell viability incubated for 48 hrs by CellTiter Glo assay. Format: toxicity, cell-based. A general note: ATP-based viability assays read luminescence as a measure of living cells.
Data set [4] in a line: Cytotoxicity against human A549-ACE2 cells expressing ACE2 assessed as reduction in cell viability by CytoTox-Glo assay. It counts as toxicity, cell-based.
In data set [5] the target is Calcium/calmodulin-dependent protein kinase type 1 (Homo sapiens) (UniProt Q14012). Put plainly: Inhibition of CAMK1 (unknown origin) at 1 uM by Adapta assay.
For data set [6], the target named is Maternal embryonic leucine zipper kinase (Homo sapiens) (UniProt Q14680). Put plainly: Inhibition of MELK (unknown origin) at 1 uM by Adapta assay.
Chain of Maternal embryonic leucine zipper kinase (Homo sapiens) (Q14680 whole entry, looked up): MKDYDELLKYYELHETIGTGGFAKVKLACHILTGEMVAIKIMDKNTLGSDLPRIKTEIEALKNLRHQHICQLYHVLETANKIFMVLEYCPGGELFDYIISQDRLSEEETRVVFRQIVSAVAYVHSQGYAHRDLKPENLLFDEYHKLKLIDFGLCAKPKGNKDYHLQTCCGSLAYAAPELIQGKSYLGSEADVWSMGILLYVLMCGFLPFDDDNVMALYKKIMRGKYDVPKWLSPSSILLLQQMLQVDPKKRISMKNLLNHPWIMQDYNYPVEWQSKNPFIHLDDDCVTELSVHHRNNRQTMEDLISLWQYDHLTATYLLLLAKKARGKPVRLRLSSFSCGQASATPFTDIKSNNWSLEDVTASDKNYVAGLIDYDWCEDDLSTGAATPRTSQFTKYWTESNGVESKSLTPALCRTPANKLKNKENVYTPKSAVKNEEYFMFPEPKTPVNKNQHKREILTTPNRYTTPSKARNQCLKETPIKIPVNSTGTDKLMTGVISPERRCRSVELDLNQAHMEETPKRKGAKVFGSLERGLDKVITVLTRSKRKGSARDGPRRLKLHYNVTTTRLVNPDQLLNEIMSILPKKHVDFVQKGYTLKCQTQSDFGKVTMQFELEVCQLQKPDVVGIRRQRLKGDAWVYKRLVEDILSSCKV

Chain of Cathepsin D (Homo sapiens) (P07339 65-162 limits assumed): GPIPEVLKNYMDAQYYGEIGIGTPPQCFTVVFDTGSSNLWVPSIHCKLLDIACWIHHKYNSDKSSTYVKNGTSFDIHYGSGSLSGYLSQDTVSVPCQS
Chain of Cathepsin D (Homo sapiens) (P07339 169-412 limits assumed): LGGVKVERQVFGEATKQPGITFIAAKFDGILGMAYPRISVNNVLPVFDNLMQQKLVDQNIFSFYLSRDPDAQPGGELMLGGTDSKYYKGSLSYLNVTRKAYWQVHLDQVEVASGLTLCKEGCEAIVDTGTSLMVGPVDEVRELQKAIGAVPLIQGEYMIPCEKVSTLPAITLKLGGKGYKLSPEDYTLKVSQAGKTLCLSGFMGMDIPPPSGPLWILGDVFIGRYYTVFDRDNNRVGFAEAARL
Chain of Calcium/calmodulin-dependent protein kinase type 1 (Homo sapiens) (Q14012 whole entry, looked up): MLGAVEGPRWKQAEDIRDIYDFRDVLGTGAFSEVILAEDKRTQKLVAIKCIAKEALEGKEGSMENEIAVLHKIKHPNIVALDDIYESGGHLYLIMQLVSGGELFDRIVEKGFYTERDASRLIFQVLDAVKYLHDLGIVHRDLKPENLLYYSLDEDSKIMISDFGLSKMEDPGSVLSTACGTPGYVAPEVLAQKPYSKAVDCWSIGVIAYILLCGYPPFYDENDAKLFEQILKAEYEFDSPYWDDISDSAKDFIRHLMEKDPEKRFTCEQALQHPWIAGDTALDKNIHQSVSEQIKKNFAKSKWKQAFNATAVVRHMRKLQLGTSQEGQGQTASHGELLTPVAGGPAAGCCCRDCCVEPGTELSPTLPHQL

Consider `COc1ccc2nc3cc(Cl)ccc3c(Nc3ccc(O)c(CN4CCCC4)c3)c2c1`, for which the IC50 stood at 1.2 µM with SH-SY5Y, 3.86 µM in the data set with SK-N-AS and 3.6 µM in the data set on HT-1080.
For `Cc1ccc(S(=O)(=O)/C=C/C#N)cc1`, the figures for the 50% inhibitory concentration (IC50) in the data set on SH-SY5Y and in the data set on SK-N-AS were 0.85 µM and 1.23 µM, respectively.
Regarding `COc1ccc2nc3cc(Cl)ccc3c(Nc3cc(CN4CCCC4)c(O)c(CN4CCCC4)c3)c2c1`, the concentration for half-maximal inhibition (IC50) in the data set on SH-SY5Y came to 9.7 µM; in the data set on HT-1080, 13.8 µM.
For the compound `COc1ccc2nc3cc(Cl)ccc3c(Nc3cc(CN(C)C)c(O)c(CN(C)C)c3)c2c1`, the IC50 in the data set on SH-SY5Y was found to be 3.41 µM; with SK-N-AS, 5.4 µM; in the data set with HT-1080, 6.09 µM.
As for `C[C@@H](Oc1cc(-c2cnn(C3CCNCC3)c2)cnc1N)c1c(Cl)ccc(F)c1Cl` [CRIZOTINIB], the IC50 turned out to be 0.92 µM in the data set with SH-SY5Y and 12.1 µM with SK-N-AS.
Taken in the same sequence, the figures for `CN1CCN(c2ccc(C(=O)Nc3n[nH]c4ccc(Cc5cc(F)cc(F)c5)cc34)c(NC3CCOCC3)c2)CC1` [ENTRECTINIB] were 1.6 µM and 4.47 µM.
As for `CCCCCCCCc1ccc(CCC(N)(CO)CO)cc1` [FINGOLIMOD], the figures for the IC50 in the data set with SH-SY5Y and in the data set with SK-N-AS were 4.71 µM and 6.11 µM, respectively.
The corresponding values for `O=C(Nc1ccc([N+](=O)[O-])cc1Cl)c1cc(Cl)ccc1O` [NICLOSAMIDE] are 0.87 µM and 2.33 µM.
Consider `COc1ccc2nc3cc(Cl)ccc3c(Nc3cc(CN4CCCC4)c(O)c(CN4CCCC4)c3)c2n1` [PYRONARIDINE], for which the IC50 in the data set with SH-SY5Y was 1.7 µM; in the data set on SK-N-AS it was 3.45 µM; in the data set on HT-1080, 4.23 µM; in [2], 1.3 µM; in data set [4], more than 10 µM. For the same compound, the inhibition in [1] was more than 50%; in data set [5] it was 35%; in data set [6] it was 31%. In addition, the half-inhibitory concentration (IC50) at 48 h in data set [3] turned out to be 3.1 µM.
Turning to `CCN(CC)CCCC(C)Nc1c2ccc(Cl)cc2nc2ccc(OC)cc12` (centres undefined) [QUINACRINE], the half-maximal inhibitory concentration (IC50) with SH-SY5Y was determined as 8.57 µM; in the data set with HT-1080 it was 29 µM.
